# Her2 expr inh = lowers expression of human Her2 kinase | P04626 | SKBR-3 HER2 protein level, AlphaScreen, 18-24 h; active compounds read low | HER2 level % of control, % at 10 µM | actives 0.69% (n = 65,000);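 active means HER2 level under 5% of the carrier-only control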;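 further: 100% = DMSO carrier and 0% = 500 nM PU-H71 HSP90 inhibitor; lower value means stronger loss of Her2 protein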
# BAP1 inh = human BAP1 deubiquitinase inhibition; actives 0.48% (n = 72,000); calls only at 20 µM; AID 436; recombinant BAP1, Ub-AMC hydrolysis fluorescence kinetic; active compounds read low;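 active means activity remaining at or below 50% of control, provided the compound also passes the data quality filters; inactive means the rest, including low values that fail the filters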;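 further: 100% = DMSO wells rate and 0% = substrate alone blank rate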
# JNK3 blocker = blocks human JNK3 kinase activity; purified JNK3 kinase activity, HTS; inhibition, % at 8 µM; actives 0.61% (n = 60,000); in the data active means inhibition above about 17%;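 further: 0% = DMSO and 100% = reference inhibitor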
# M1 ag = activates the M1 muscarinic receptor | CHO-M1 cells, Fluo-4 calcium fluorescence, agonist mode; active compounds read high | B-score at 10 µM | actives 3% (n = 64,000) | AID 626;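 active means fluorescence rise, raw or as B-score row- and column-corrected plate score, outside the 99.7% band of its plate's samples, either direction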
# M1 antag = antagonists of rat M1 muscarinic receptor | P08482 | B-score at 10 µM | actives 3.4% (n = 64,000) | CHO-M1 cells, Fluo-4 calcium, ACh EC80 antagonist mode; active compounds read low | AID 628;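 active means calcium fluorescence response, raw or row-and-column corrected B-score, differing from the plate sample mean either way at a set confidence level, mostly lower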
# Target sequence (P08482 whole entry, looked up): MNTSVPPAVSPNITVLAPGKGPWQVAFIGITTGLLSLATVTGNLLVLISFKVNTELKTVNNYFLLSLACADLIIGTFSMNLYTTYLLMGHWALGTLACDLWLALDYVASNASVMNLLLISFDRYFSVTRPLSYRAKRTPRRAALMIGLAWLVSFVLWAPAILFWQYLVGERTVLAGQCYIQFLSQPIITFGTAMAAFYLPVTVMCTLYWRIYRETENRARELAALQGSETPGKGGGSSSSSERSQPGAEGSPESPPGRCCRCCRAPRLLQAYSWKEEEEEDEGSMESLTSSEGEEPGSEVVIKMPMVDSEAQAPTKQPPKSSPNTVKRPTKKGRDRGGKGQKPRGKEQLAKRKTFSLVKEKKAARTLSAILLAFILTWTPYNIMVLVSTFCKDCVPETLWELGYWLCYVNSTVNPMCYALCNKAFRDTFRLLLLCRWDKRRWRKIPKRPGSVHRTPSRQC
# HEK293 NFkB inh = lowers PMA/ionomycin-induced NF-kB signal in HEK293 cells; HEK-293 NF-kB luciferase reporter, luminescence; AID 465; inhibition, % at 3 µM; actives 0.21% (n = 62,000);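 active means inhibition above the mean of all tested compounds plus 3 SD, cut at about 40% in these data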;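 further: 0% = stimulated DMSO wells and 100% = 10 µM reference inhibitor 5653914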
#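 Timing: 1 h pretreatment, 16 h stimulation, 37 °C; system: HEK-293 cells with stable firefly luciferase reporter driven by four HIV NF-kB elements; doses: 3 µM once, 0.30% DMSO; measured by: luciferase luminescence; control set: DMSO and 10 µM reference inhibitor; repeats: single test; reagent: PMA plus ionomycin mix as NF-kB-activating stimulus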
# * hit, by the source's call; i = inactive; · = no result given. Shown are actives, neighbours in structure and some others; about 6.6% of the full set was active somewhere.
SMILES,Her2 expr inh,BAP1 inh,JNK3 blocker,M1 ag,M1 antag,HEK293 NFkB inh
O=c1c2ccccc2nc(COc2ccccc2)n1/N=C/c1ccco1,116.9,i,-1.1,-0.0502,-0.602,-0.5
COc1cc(C(=O)Nc2nc3c(cc4c5c(cccc53)CC4)s2)cc(OC)c1OC,·,i,·,·,·,·
CCCn1c(CN2CCN(c3cccc(Cl)c3)CC2)nc2c1c(=O)n(C)c(=O)n2C,99.6,i,-2.5,10.6*,-2.49*,19.2
CS(=O)(=O)c1ccc(Cl)c(NC(=O)COC(=O)CNC(=O)c2ccc(Br)o2)c1,-21.9*,i,-0.2,-0.264,2.07,13.4
COc1cccc(C(=O)c2sc(NC(C)C)nc2N)c1,24.9,i,17.2*,0.171,0.939,·
CCCn1c(NC(=O)c2ccco2)nc2ccccc21,0.7*,i,4.4,-1.19,-0.0117,2.6
c1ccc2c3c([nH]c2c1)-c1[nH]ncc1CC3,74.0,i,54.4*,0.0429,0.402,3.5
CCNc1ccc(C(=O)OCC)cc1NC(=O)c1cccc(N(C)C)c1,153.6,·,·,0.82,-0.511,41.6*
O=C(NCCc1ccccc1)c1cnn2c(C(F)F)cc(C3CC3)nc12,80.0,i,1.1,0.00373,-0.42,13.5
CS(=O)(=O)N1CCN(c2ccccc2NC(=O)CSc2ccc(Cl)cc2)CC1,93.0,·,20.6*,0.373,-0.259,10.1
O=C(Nc1cccnc1)c1ccc(COc2ccccc2Br)o1,71.3,i,20.7*,0.115,0,1.3
Cc1nc(Nc2ccncc2)c2oc3ccccc3c2n1,·,·,·,22.1*,-2.9*,6.6
NC(=O)c1sc2nccc(Nc3ccccc3)c2c1N,132.7,i,9.6,2,-0.874,45.2*
CCN(CC)CCCN1C(=O)c2oc3ccccc3c(=O)c2C1c1cccnc1 (configuration not stated),104.8,i,-1.9,0.0867,0.46,15.4
CCOC(=O)CN=C1CC(C)(C)CC2=C1Sc1ncnc(N(C)C)c1N2,97.6,i,-0.4,8.2*,-1.36,5.6
O=C(Oc1cccc2ccccc12)C(Cc1ccccc1)N1C(=O)c2ccccc2C1=O (configuration not stated),·,i,·,·,·,·
CC(=O)c1cccc(NC(=O)NCc2ccccn2)c1,179.0,i,5.8,3.1*,1.14,-16.1
Cn1c(C(C#N)C(=O)c2ccco2)nc2ccccc21 (configuration not stated),-11.7*,i,-4.6,-0.251,-0.879,-15.2
CCOC(=O)N1CCC(NC(=O)c2ccc3c(c2)sc2nc(-c4cccc(OC)c4)cn23)CC1,85.8,i,-1.1,1.5,-1.22,11.9
O=S(=O)(NCC1CCCO1)c1ccc(Oc2ccccc2)cc1 (configuration not stated),116.0,i,2.4,-0.581,0,14.3
CC1(C)CC(=O)C2=C(C1)Nc1ccccc1N(C(=O)Cc1ccc(Cl)cc1)C2c1cccnc1 (configuration not stated),·,i,·,·,·,·
CCOc1ccc(-c2nnn(CC(=O)c3cc(OC)ccc3OC)n2)cc1,-14.2*,·,-7.8,0.000262,-0.0752,20.9
Cn1c(=O)c2c3c(sc2n2c(SCC(=O)c4ccccc4)nnc12)COC(C)(C)C3,104.6,i,-3.9,-0.78,-2.89*,·
CCN1CC=C2C(C#N)=C(N)C(C#N)(C#N)C(c3cc(Cl)ccc3Cl)C2C1 (configuration not stated),91.0,i,-6.7,34.7*,0.398,3.8
COc1ccc(OC)c(N2C(=O)C3C4c5ccccc5C(C(=O)O)(c5ccccc54)C3C2=O)c1 (configuration not stated),·,i,·,·,·,·
SMILES,Her2 expr inh,BAP1 inh,JNK3 blocker,M1 ag,M1 antag,HEK293 NFkB inh
O=C(CCCCCN1C(=O)CCC1=O)NCc1ccccc1,83.5,i,-1.8,-1.34,2.12*,16.7
CCS(=O)(=O)n1nc(-c2ccccc2)nc1NCc1ccco1,82.3,i,1.9,-0.0572,0.102,2.2
COc1ccc(-n2c(SCC(=O)Nc3nccs3)nc3c(c2=O)SC(C)C3)cc1 (configuration not stated),99.7,i,-1.9,0.0173,0.818*,11.9
CCCc1ccc(Oc2c(-c3ccc(OCC)cc3O)n[nH]c2C)cc1,·,i,·,·,·,·
OCCCc1nc2n(n1)C(c1ccccc1)C=C(c1ccc(F)cc1)N2 (configuration not stated),-30.0*,i,1.0,2.3,0.149,12.2
Cc1ccc(S(=O)(=O)N2C(=O)CCC2C(=O)NCc2ccco2)cc1 (configuration not stated),126.3,i,1.6,-0.264,0.333,-3.1
OCCCc1nc2n(n1)C(c1cccs1)C=C(c1ccccc1)N2 (configuration not stated),87.5,·,2.8,431*,-14.9*,4.3
c1ccc2nc3c(nc2c1)[nH]c1ccccc13,64.8,i,55.3*,-0.904,0.934,-32.2
O=S(=O)(Nc1cccnc1)c1cccs1,143.6,i,0.5,0.0679,2.36*,-3.5
COc1ccccc1C1C(C(N)=O)=C(C)Nc2nc(-c3ccc(Cl)cc3)nn21 (configuration not stated),116.1,i,-15.0,0.941,0.412,18.5
Cc1ccc(-c2csc3ncn(/N=C/N(C)C)c(=O)c23)o1,88.3,i,-6.5,0.316,1.16,9.7
CCCn1c(=O)c2ccccc2n2c(SCC(=O)c3ccccc3)nnc12,103.4,i,-2.7,2.29,2.51*,9.5
COc1ccc([C@@H]2[C@H]3CN(C(C)=O)CC=C3C(C#N)=C(N)C2(C#N)C#N)c2ccccc12,-0.8*,i,0.0,0.756,-0.88,24.8
O=C(Nc1cccnc1)c1c(F)c(F)c(F)c(F)c1F,121.5,i,0.9,0.355,0.0473,7.3
COc1cc(CN/C(C)=C(\C#N)C(N)=O)cc(OC)c1OC,101.0,i,63.0*,2.21,-1.44,9.8
COc1ccccc1/C=c1\sc2nc(-c3ccncc3)nn2c1=O,104.6,i,10.4,-0.0631,0.477,11.9
COc1ccc(OCCn2c(NC(=O)c3ccco3)nc3ccccc32)cc1,59.4,i,-0.5,-0.347,0.413,-0.8
Cc1cc2nc(NC3=NCN(Cc4ccc5c(c4)OCO5)CN3)nc(C)c2cc1C,-5.8*,i,1.6,0.073,-5.08*,10.5
COc1ccc(-n2c(O)c(C=NC3CC3)c(=O)[nH]c2=O)cc1,95.3,i,-7.8,0.0168,0.0764,7.1
COc1ccc(-c2noc(CCC(=O)Nc3nc4ccccc4s3)n2)cc1,99.5,i,·,-0.255,0.77*,17.0
O=C(Nc1ccc(Cl)cc1)NC1(C(=O)NCCCN2CCOCC2)CCCCC1,123.3,i,-1.4,0.167,1.12,6.9
CC(C)c1nnc(NC(=O)C2CCN(c3nc4ccccc4s3)CC2)s1,81.2,i,-0.4,0.172,-0.302,15.5
CC(CN1CCN(C)CC1)OC(=O)c1ccccc1Cl (configuration not stated),104.3,·,·,0.149,-0.922,6.6
O=C(CSc1oc(-c2ccccc2)nc1S(=O)(=O)c1ccc(F)cc1)NCC1CCCO1 (configuration not stated),-21.4*,·,·,0.553,1.41,3.7
Clc1ccc2[nH]c3c(c2c1)CCc1cn[nH]c1-3,61.3,i,85.0*,-0.963,0.00598,-4.0

# Source: PubChem BioAssay
